Results from different studies.
Each line is one published result; the experiments were not run side by side.
EGFR A750P/del747-749: Epidermal growth factor receptor (EGFR, Homo sapiens, UniProt P00533, A750P/del747-749)
EGFR del746-750: Epidermal growth factor receptor (EGFR, Homo sapiens, UniProt P00533, del746-750)
EGFR L858R: Epidermal growth factor receptor (EGFR, Homo sapiens, UniProt P00533, L858R)
EGFR L858R/T790M: Epidermal growth factor receptor (EGFR, Homo sapiens, UniProt P00533, L858R/T790M)
EGFR: Epidermal growth factor receptor (EGFR, Homo sapiens, UniProt P00533)
EGFR G719C: Epidermal growth factor receptor (EGFR, Homo sapiens, UniProt P00533, G719C)

Structure (SMILES) | target | read-out | method | tested at | remaining binding [%]
O=C(NCCCN1CCOCC1)c1ccc(Nc2ncc(Cl)c(-c3ccc(Cl)s3)n2)cc1 | EGFR A750P/del747-749 | binding | competition with immobilised ligand | 1 µM | 72
O=C(NC1CCC1)c1ccc2nc(-c3cccc(NS(=O)(=O)NCCN4CCCCC4)c3)cn2c1 | Epidermal growth factor receptor (EGFR, Homo sapiens, UniProt P00533, del747-750/T751S) | cell-free assay | competition with immobilised ligand | 10 µM | 100
COc1cnc(Nc2cccc(S(N)(=O)=O)c2)nc1N1CCN(c2ccccc2)C(=O)C1 | EGFR del746-750 | binding | competition with immobilised ligand | 1 µM | 96
O=C(NCCCN1CCOCC1)c1ccc(Nc2nccc(-c3cc4ccccc4s3)n2)cc1 | Epidermal growth factor receptor (EGFR, Homo sapiens, UniProt P00533, L861Q) | binding | competition with immobilised ligand | 1 µM | 99
Nc1ncc2c(n1)-c1c([nH]c3ccc(C#CC4CC4)cc13)CCCC2 | EGFR L858R | binding | competition with immobilised ligand | 1 µM | 100
CC1CCCN1c1nccc(-c2cnn3ncccc23)n1 (centres unmarked) | EGFR L858R/T790M | binding |  | 1 µM | 100
CC(C)CC(=O)N1CCc2nc(-c3ccc(Br)cc3)nc(N(C)Cc3ccccc3)c2C1 | EGFR del746-750 | cell-free assay | competition with immobilised ligand | 0.1 µM | 100
N[C@@H]1CCN(c2nccc(-c3cnn4ncccc34)n2)C1 | EGFR del746-750 | binding |  | 1 µM | 100
O=C(c1ccc(Nc2ncc(Cl)c(-c3ccc(Cl)s3)n2)cc1)N1CCC(N2CCCC2)CC1 | EGFR L858R | binding | competition with immobilised ligand | 1 µM | 72
CCN1CCN(Cc2ccc(C(=O)Nc3ccc(C)c(Oc4ccc5c(c4)CC(=O)N5)c3)cc2C(F)(F)F)CC1 | EGFR A750P/del747-749 | binding | competition with immobilised ligand | 1 µM | 100
Cc1nccc(COC(=O)N2C[C@@H]3[C@@H](CNC(=O)c4ccc5[nH]nnc5c4)[C@@H]3C2)n1 | EGFR A750P/del747-749 | cell-free assay | competition with immobilised ligand | 1 µM | 71
C[C@H]1CCN(c2nccc(-c3cnn4ncccc34)n2)C1 | EGFR | binding |  | 1 µM | 100
Cn1nc(C(=O)NCc2ccc(C(=O)O)cc2)cc1-c1ccc2[nH]ccc2c1 | Epidermal growth factor receptor (EGFR, Homo sapiens, UniProt P00533, del752-759) | cell-free assay | competition with immobilised ligand | 0.1 µM | 94
COc1cnc(Nc2cccc(S(N)(=O)=O)c2)nc1N1CCN(c2ccccc2)CC1 | Epidermal growth factor receptor (EGFR, Homo sapiens, UniProt P00533, del747-752/P753S) | binding | competition with immobilised ligand | 1 µM | 85
CS(=O)(=O)NCC[C@H](NC(=O)c1cncc2c1cnn2-c1ccc(F)cc1)c1ccnc(S(C)(=O)=O)c1 | Epidermal growth factor receptor (EGFR, Homo sapiens, UniProt P00533, G719S) | cell-free assay | competition with immobilised ligand | 1 µM | 75
CN(C)c1ncc(F)c(-c2cnn3ncccc23)n1 | EGFR G719C | binding |  | 1 µM | 86
Cc1ccc(NC(=O)c2ccc(CN3CCN(C)CC3)cc2)cc1Nc1nccc(-c2cccnc2)n1 | EGFR | cell-free assay | competition with immobilised ligand | 0.1 µM | 100
CO[C@@H](C)c1c(Nc2ccc([C@@H](N(C)C(=O)C3CCS(=O)(=O)CC3)C(F)(F)F)cc2)cnc2cc(Cl)nn12 | Epidermal growth factor receptor (EGFR, Homo sapiens, UniProt P00533, T790M) | cell-free assay | competition with immobilised ligand | 1 µM | 100
COc1ccnn2ncc(-c3ccnc(N(C)C)n3)c12 | EGFR L858R/T790M | binding |  | 1 µM | 93
CN([C@@H]1CCc2c(CC(=O)O)c3cc(S(C)(=O)=O)ccc3n2C1)S(=O)(=O)c1ccc(F)cc1 | EGFR L858R/T790M | cell-free assay | competition with immobilised ligand | 1 µM | 100
O=C(NCC1CCOCC1)c1n[nH]cc1NC(=O)c1c(F)cccc1F | EGFR G719C | binding | competition with immobilised ligand | 1 µM | 100
Cc1cnn2ncc(-c3ccnc(N(C)C)n3)c2c1 | EGFR L858R/T790M | binding |  | 1 µM | 100
COc1cccc(CNC(=O)c2nc3scc(COCc4ccc(C(=O)O)cc4)c3c(=O)[nH]2)c1 | EGFR L858R | cell-free assay | competition with immobilised ligand | 1 µM | 88.3
